Rows were chosen to be rich in hits. Some 2.3% of all compounds tested hit in one or more screens of this group.
Pemphigus Ab inh = blocks pemphigus antibody binding to human desmoglein-3 | P32926 | binding (percent of control), % at 10 µM | AID 588358 | 310,000 tested, 0.48% active | DSG3-coupled beads, scFv-anti-DSG3-GFP binding, flow cytometry; hits give low values;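 active = binding more than 3 SD below its plate's average and above zero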;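 also: hits lower antibody fragment binding to DSG3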
GPR7 antagonist = human neuropeptides B/W receptor 1 antagonism; 290,000 tested, 1.1% active; GPR7-expressing cells, fluorescence antagonist assay; P48145; inhibition, % at 4.4 µM; in the data active = inhibition above about 16%, passing the limit was not always enough;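 also: cells stimulated with the agonist NPW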
CHT allo act = human CHT allosteric activation. CHT-expressing cells, membrane potential dye, choline EC20; hits give high values; LV-AA mutant CHT in HEK293 cells. B-score at 10 µM. 310,000 tested, 0.49% active. AID 488977;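 active = initial fluorescence not abnormally high and integrated response B-score, plate-corrected, over 3 SD above library mean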
pCIP destab = p/CIP protein destabilization | Q05BA5 | F442A p/CIP-EGFP cells, EGFP fluorescence, 16 h | decrease of EGFP signal, % at 10 µM | 290,000 tested, 0.01% active;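 active = EGFP signal decrease of at least 30% at 10 µM or well 3 SD below plate mean, unless failing retest; inactive = the rest, including hits failing retest or dose response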
CHT inh = inhibits the human high affinity choline transporter | Q9GZV3 | CHT-expressing cells, membrane potential dye, choline response; hits give low values | B-score at 10 µM | 310,000 tested, 0.86% active | AID 488975;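 active = B-score over 3 SD under the library average, and starting fluorescence ratio not unusually high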;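 also: choline stimulus applied at its EC90 after an EC20 pre-addition; B-score computed on integrated fluorescence ratio after choline addition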
T cell modulator = modulates CD8 T cell binding to vesicles. 2C CD8+ T cell-vesicle binding, flow cytometry; hits give low values. response (vesicle binding), % at 7 µM. 330,000 tested, 0.068% active;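 active = response, share of CD8 T cells binding vesicles, and their 90th percentile fluorescence all below set limits, cut at about 80% in these data, passing the limit was not always enough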;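 also: values below 100% mean blocked vesicle binding to the CD8+ T cells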
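Test system: purified 2C TCR transgenic mouse naive CD8+ T cells. Probe or stimulus: QL9-peptide-loaded Drosophila micro-vesicles bearing Ld, ICAM-1 and B7-1. Incubation: binding step 1.5 h, 37 °C, antibody labelling 20 min, ice. Measured by: flow cytometry of vesicle-bound cells.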
Hits are given with their value; - = inactive; ? = inconclusive; . = not tested or not shown; + = active, no number; ! = not confirmed by another sample.

SMILES	Pemphigus Ab inh	GPR7 antagonist	CHT allo act	pCIP destab	CHT inh	T cell modulator
OC(Cc1cccc(C=NN2CCOCC2)n1)(C(F)(F)F)C(F)(F)F	-	.	.	.	.	.
Cc1nnc(SCC(=O)Nc2sc3c(c2C(=O)c2ccccc2)CCCC3)s1	-	-	8.1	-	-	-
O=[N+]([O-])c1ccc(CSc2ccc(-c3ccccn3)nn2)cc1	83	-	-	-	-	-
Cc1ccsc1C(=O)NNC(=O)COc1ccccc1Cl	-0.8	.	-	.	-	-
O=C(CN1C(=O)/C(=C2\SC(=S)N(CCS(=O)(=O)O)C2=O)c2ccccc21)Nc1cccc(Br)c1	45	-	-	-	-	-
CN1C(=O)[C@H]2[C@@H](c3ccc(C(F)(F)F)cc3)N[C@]3(CCCN(Cc4ccc(C(F)(F)F)cc4)C3=O)[C@H]2C1=O	-	.	.	.	.	.
CC(C)COc1nc2c(c(=O)n(C)c(=O)n2C)n1C	-	+	-	-	-	-
CCOc1ccc(-c2c(C(=O)N/N=C/c3ccco3)nnn2-c2nonc2N)cc1	3.4	-	-	-	-	-
N#Cc1nc(COc2ccc(Br)cc2)oc1N1CCN(Cc2ccccc2)CC1	.	29.0	.	-	.	.
CC(=O)Nc1ccc(C(=O)OCC(=O)c2ccc(S(=O)(=O)N3CCCCC3)cc2)cc1	28.7	.	-	.	-	-
O=C(NNC(=O)c1cc(S(=O)(=O)N2CCOCC2)ccc1Cl)c1ccc(F)cc1	-	.	.	.	.	.
c1csc(-c2csc3nc(CN4CCOCC4)nc(NCc4ccc5c(c4)OCO5)c23)c1	-	19.1	-	-	-	-
CN(c1ccc(C(=O)Nc2ccccn2)cc1)S(=O)(=O)c1ccccc1	-	-	-	-	-	57
NS(=O)(=O)c1ccc(-c2ccc(/C=C3\SC(=S)N(C4CCS(=O)(=O)C4)C3=O)o2)cc1 (centres undefined)	77.3	-	-	-	-	-
Cc1ccc2nc(Cl)c(CN(Cc3cccs3)C(=O)C3CC3)cc2c1	.	-	-	-	-	-
Cc1ccccc1CSc1nnc(-c2cccs2)n1Cc1ccco1	-	-	-	-	-	-
COc1ccc(NC(=O)c2ccc(NC(=O)CN3CCN(c4ccccc4)CC3)cc2)cc1	5.2	.	.	.	.	-
O=C1CSC(c2ccncc2)N1Cc1ccco1 (centres undefined)	80.1	-	-	-	-	-
COc1ccc(C(OCC(O)CNC(C)c2ccccc2)c2ccc(OC)cc2)cc1 (centres undefined)	.	-	-	-	-	-
COc1ccc(OC)c(C(c2nnnn2C2CCCC2)N2CCN(c3ccc(F)cc3)CC2)c1 (centres undefined)	-	18	-	-	-	-
Cc1oc(S(=O)(=O)N2CCCCC2)cc1NC(=O)Nc1ccc(F)cc1	91	-	-	-	-	-
COc1cc([N+](=O)[O-])ccc1NC(=S)NNC(=O)c1ccc2c(c1)OCO2	-	-	-	-	-5.7	-
Cn1c(=O)c2c(nc(NCCOc3ccc(F)cc3)n2C)n(C)c1=O	91	-	-	-	-	-
Cc1c(O)nc(SCC(=O)Nc2ccc3c4c(cccc24)CC3)n(-c2ccccc2)c1=O	-	-	-	-	-	-
CCN1CCN(Cc2nc3c(c(=O)n(C)c(=O)n3C)n2CCCc2ccccc2)CC1	.	.	.	-	.	.
SMILES	Pemphigus Ab inh	GPR7 antagonist	CHT allo act	pCIP destab	CHT inh	T cell modulator
Cc1ccc(C(C)NC(=O)C2CCCO2)cc1C (centres undefined)	-	-	-	-	-	-
Cc1cc(N2CCN(S(=O)(=O)c3ccc(Br)cc3)CC2)n2ncnc2n1	-	-	-	-	-	-
CCCCN(C)C(=S)Nc1ccc2nc(N3CCN(CC)CC3)cc(C)c2c1	-	-	-	-	-	-
COc1ccc(-c2cc(N)n(S(=O)(=O)c3c(F)c(F)c(F)c(F)c3F)n2)cc1OC	-	-	-	-	-7.7	-
O=C(C[C@H]1C[C@@H]2c3cc(NC(=O)Nc4ccccc4F)ccc3O[C@@H]2[C@H](CO)O1)NCc1ccccn1	-	.	.	.	.	.
CC(C)(C)NCCOCCOc1ccccc1-c1ccccc1	-	-	-	-	-	-
CCOC(=O)c1ccccc1NC(=O)Cn1c(-c2nonc2N)nc2ccccc21	-	21	-	-	-	-
O=C1C(=O)N(CCCn2ccnc2)C(c2ccc([N+](=O)[O-])cc2)/C1=C(\O)c1ccc2c(c1)OCCO2 (centres undefined)	-	.	.	.	.	0.0
COc1ccc(Nc2nc(-c3sc(NC(C)=O)nc3C)cs2)cc1	.	-	-	-	-5.09	-
CCN1CCc2c(OCc3ccc(C(=O)OC)o3)cccc2C1=O	.	-	-	-	-	-
O=C(C[n+]1cccc2ccccc21)c1ccccc1	-	-	-	-	-	-
O=C1C=CN(C2OC(CO)C(O)C2O)C(=O)C1 (centres undefined)	-	.	.	.	.	.
COc1ccc(C(=O)Nn2c(C)nc3ccccc3c2=O)cc1Br	72	-	-	-	-	-
N#Cc1c(SCc2ccc(Cl)cc2)sc(C(=O)c2ccccc2)c1N	?	-	-	-	-	-
CC(NCc1ccccc1Cl)C(=O)Nc1ccc(C#N)cc1 (centres undefined)	-	18	-	-	-	-
C=CC[n+]1c(/C=C/c2ccc(OC(C)=O)c(OC)c2)ccc2ccccc21	-	-	7.4	-	-	-
CCCCN(CCCNC(=O)c1ccc2c(c1)NC(=O)CN2C)c1ccccc1	-	.	.	.	.	.
COc1cc2nc(N3CCN(c4cc(C)ccc4C)CC3)nc(N)c2cc1OC	-	-	-	-	-	-
Cn1nc(NC(=O)C(F)(F)F)c2ncc(-c3ccccc3)nc21	-	.	.	.	.	.
Cn1c(-c2ccccc2)cc(=NNS(C)(=O)=O)c2cc(S(=O)(=O)O)ccc21	-	.	.	.	.	.
COc1ccc(NC(=O)c2cc(-c3ccco3)nc3ccccc23)cc1	65	.	-	.	-	-
CC1CCN(S(=O)(=O)c2ccc3c(c2)C(Cl)(Cl)C(=O)N3)CC1	-	.	.	.	.	.
N#Cc1c(-c2ccc(F)cc2)cc(-c2ccccc2)nc1SCC(=O)NCC(=O)O	63	-	-	-	-	-
O=C(Nc1ccc(-n2cccc2)cc1)C1CC1	68	-	-	-	-	-
COc1nc(Nc2ccc(C(C)C)cc2)nc(OC)n1	-	-	-	-	-	0.0
SMILES	Pemphigus Ab inh	GPR7 antagonist	CHT allo act	pCIP destab	CHT inh	T cell modulator
COc1ccc(Cl)cc1NC(=O)CN(C)C1CCCCC1	-	-	-	-	-	-
COc1ccc(C(=O)Nc2ccc3c(c2)C(=O)c2ccccc2C3=O)cc1OC	71.8	-	-	-	-	-
COCCn1c(=S)[nH]c2cc(C(=O)NC3CCCC(C)C3C)ccc2c1=O (centres undefined)	-	.	.	.	.	.
COc1cc(C(=O)Nc2ccc3c(c2)C(=O)c2ccccc2C3=O)cc(OC)c1OC	-	-	-	-	-	-
CCCSc1nc(N)c(C#N)c(-c2ccc(C)cc2)c1C#N	.	-	-	-	-	-
CSCc1ccc(C(=O)N2CCCC(Nc3ccc4c(c3)OCCO4)C2)o1 (centres undefined)	-	-	-	-	-	-

Bioassay records (PubChem BioAssay)
